Series [1] is described as follows: Octanol-water partition coefficient, log P of the compound. It is filed as physicochemical.
In another series the test system is Entamoeba histolytica. The series can be described thus: Antiamoebic activity against Entamoeba histolytica HM-1:IMSS after 72 hrs by microdilution method.
A further series deals with HepG2. The series can be described thus: Cytotoxicity against human HepG2 cells after 48 hrs by MTT assay. It is filed as cell-based. The settings on record: for IC50: Homo sapiens, HepG2, 48 h; for inhibition (INH): human, hepg2, 48 h. In short, it runs like this: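 HepG2 cells grown in DMEM with 10% heat-inactivated FBS and antibiotics at 37 °C, 5% CO2. Cells seeded at 1.2 × 10^4/well and grown 48 h, then exposed 48 h to 3.13–100 µM compound (DMSO stock diluted in medium). MTT (5 mg/mL) added for 4 h, formazan dissolved in DMSO, A570 read against 655 nm reference. Viability expressed relative to untreated cells; triplicate, repeated thrice.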
For orientation: Tetrazolium assays rely on reduction of a dye to a coloured formazan, in cell work by metabolically active cells.

Some results are limits rather than exact numbers.

As to `CC(C)CN1C(=O)/C(=C/c2ccc(O)cc2)S/C1=N\c1ccccc1`, the lipophilicity (logP) in series [1] came out at 5.08. This compound displayed an IC50 with Entamoeba histolytica of 2450 nM.
On to `COc1ccc(/C=C2\S/C(=N\c3ccccc3)N(CC(C)C)C2=O)cc1OC`, for which the logP in series [1] is 5.06. In the series on Entamoeba histolytica, this compound gave an IC50 of 440 nM. Moreover, in the series with HepG2, the concentration for half-maximal inhibition (IC50) was more than 100000 nM and the “inhibition (INH)” value is listed as “Dose-dependent effect”.
With `COc1ccc(/C=C2\S/C(=N\c3ccccc3)N(CC(C)C)C2=O)cc1`, the logP in series [1] stood at 5.22. In addition, 2720 nM corresponded to half-maximal inhibition in the series with Entamoeba histolytica (IC50).
As to `Cc1ccc(/C=C2\S/C(=N\c3ccccc3)N(CC(C)C)C2=O)cc1`, the logP in series [1] is 5.89. Moreover, in the series on Entamoeba histolytica, the IC50 came out at 3210 nM.
The matching figures for `CC(C)CN1C(=O)/C(=C/c2ccccc2O)S/C1=N\c1ccccc1`: 5.08 and 2040 nM.
For `CC(C)CN1C(=O)/C(=C/c2ccc3c(c2)OCO3)S/C1=N\c1ccccc1`, in that order: 5 and 16700 nM.
For `CC(C)CN1C(=O)/C(=C/c2ccccn2)S/C1=N\c1ccccc1`, the logP in series [1] stood at 4.4. For the same compound, 600 nM corresponded to half-maximal inhibition in the series on Entamoeba histolytica (IC50). In addition, in the series on HepG2, the 50% inhibitory concentration (IC50) is more than 100000 nM and the “inhibition (INH)” value was “Dose-dependent effect”.
Take `Cc1ccsc1/C=C1\S/C(=N\c2ccccc2)N(CC(C)C)C1=O`: in series [1], the logP was 5.81. For the same compound, the IC50 with Entamoeba histolytica was found to be 110 nM; with HepG2, 89200 nM. Moreover, the “inhibition (INH)” value with HepG2 is recorded as “Dose-dependent effect”.
For `COc1cc(/C=C2\S/C(=N\c3ccccc3)N(CC(C)C)C2=O)ccc1O`, in that order: 4.92, 640 nM, 89500 nM and “Dose-dependent effect”.
`CC(C)CN1C(=O)/C(=C/c2cccc(Cl)c2)S/C1=N\c1ccccc1` had a logP in series [1] of 5.98. For the same compound, in the series with Entamoeba histolytica, the half-inhibitory concentration (IC50) was found to be 660 nM. Further, in the series with HepG2, the IC50 worked out at 88100 nM and the “inhibition (INH)” value was “Dose-dependent effect”.
In turn, `COc1ccc(OC)c(/C=C2\S/C(=N\c3ccccc3)N(CC(C)C)C2=O)c1` displayed a logP in series [1] of 5.06. Moreover, the IC50 in the series on Entamoeba histolytica came to 1950 nM.
As for `CCc1ccc(/C=C2\S/C(=N\c3ccccc3)N(CC(C)C)C2=O)cc1`, in series [1], the logP worked out at 6.34. Inhibition in the series on Entamoeba histolytica was half-maximal at 960 nM (IC50). For the same compound, in the series on HepG2, inhibition was half-maximal at 84700 nM (IC50) and the “inhibition (INH)” value is recorded as “Dose-dependent effect”.
In series [1], `CC(C)CN1C(=O)/C(=C/c2ccc(Cl)cc2)S/C1=N\c1ccccc1` yielded a lipophilicity (logP) of 5.98. In addition, in the series with Entamoeba histolytica, the midpoint of inhibition, the IC50, lay at 1920 nM.
As for `CC(C)CN1C(=O)/C(=C/c2ccccc2C(F)(F)F)S/C1=N\c1ccccc1`, in series [1], the logP stood at 6.26. This compound returned an IC50 in the series on Entamoeba histolytica of 3710 nM.
For the compound `CC(C)CN1C(=O)/C(=C/c2ccc(N(C)C)cc2)S/C1=N\c1ccccc1`, the logP in series [1] was found to be 5.49. Further, the half-maximal inhibitory concentration (IC50) in the series on Entamoeba histolytica amounted to 172 nM. Also, in the series on HepG2, the IC50 is more than 100000 nM and the “inhibition (INH)” value is “Dose-dependent effect”.
The matching figures for `CC(C)CN1C(=O)/C(=C/c2ccc([N+](=O)[O-])cc2)S/C1=N\c1ccccc1`: 5.32, 138 nM, more than 100000 nM and “Dose-dependent effect”.
For the compound `Cc1ncc([N+](=O)[O-])n1CCO` [METRONIDAZOLE], in the series on Entamoeba histolytica, inhibition was half-maximal at 1640 nM (IC50). Besides, in the series on HepG2, the IC50 was more than 100000 nM and the “inhibition (INH)” value is given as “Dose-dependent effect”.

As usually defined, the logP is the decadic logarithm of the partition coefficient of the neutral form, usually between octanol and water. As a reminder, the IC50 is the concentration that gives 50% inhibition. Higher therefore signals lower potency.

The record behind these values is ChEMBL document CHEMBL2062506, “Synthesis, characterization and structure optimization of a series of thiazolidinone derivatives as Entamoeba histolytica inhibitors” (Eur J Med Chem, 2012).
